# Assay outcomes (PubChem BioAssay)
# Sampled rows, rich in hits. Any-hit rate of the full collection: about 3.1%.
# miR-122 sensor = miR-122 Renilla sensor signal increase in Huh7, primary screen, miR-122 inhibitor project, cell-based, single point, plate reader; 0.3% of 340,000 active; activation (reporter increase), % at 12.5 µM; Huh7 miR-122 Renilla luciferase sensor, 48 h; neutral wells = 0, positive control = 100;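 active = mean replicate activation score at least 90 and every replicate individually at or above 90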;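 also: higher luciferase means less miR-122 activity so hits act as miR-122 inhibitors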
# E-sel inducer = E-selectin induction in HUVECs, primary screen, imaging, HUVEC, immunofluorescence imaging, single point; P16581; normalized: neutral wells 0, TNF-alpha wells 100; activation, % at 7.58 µM; 0.37% of 260,000 active; AID 686992, 2013;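 active = mean E-selectin-positive cell signal at least 10% of the positive control, reached in at least 60% of replicates, without over 20% cell loss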
# Target sequence (P16581 whole entry, looked up): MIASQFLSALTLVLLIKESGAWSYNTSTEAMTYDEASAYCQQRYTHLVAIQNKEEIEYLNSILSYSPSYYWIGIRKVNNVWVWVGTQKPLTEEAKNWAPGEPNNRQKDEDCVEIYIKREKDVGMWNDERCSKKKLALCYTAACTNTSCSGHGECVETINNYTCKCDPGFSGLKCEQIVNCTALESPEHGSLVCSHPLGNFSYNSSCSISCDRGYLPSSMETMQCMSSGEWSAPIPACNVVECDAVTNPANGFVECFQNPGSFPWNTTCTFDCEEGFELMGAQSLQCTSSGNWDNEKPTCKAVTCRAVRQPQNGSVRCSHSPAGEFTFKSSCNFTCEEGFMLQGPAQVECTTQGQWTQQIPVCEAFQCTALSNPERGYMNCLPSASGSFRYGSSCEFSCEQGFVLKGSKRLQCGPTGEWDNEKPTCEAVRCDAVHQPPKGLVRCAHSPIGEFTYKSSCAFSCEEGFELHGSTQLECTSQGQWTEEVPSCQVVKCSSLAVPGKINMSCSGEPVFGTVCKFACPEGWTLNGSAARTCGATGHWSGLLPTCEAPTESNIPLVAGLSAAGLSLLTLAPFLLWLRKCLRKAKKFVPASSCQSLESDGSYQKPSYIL
#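 System: HUVEC, human umbilical vein endothelial cells; quantity: 3,000 cells/well; buffer or medium: EGM-2 medium, gelatin-coated wells; dosing: single-point compound dose; detection: immunofluorescence imaging; evaluation: % PE-positive cells; benchmarks: TNF-alpha, DMSO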
# DENV2 CPE rescue = inhibitors of DENV2 cytopathic effect, primary screen, cell-based, plate reader, single concentration | 1.7% of 350,000 active | CPE inhibition, % at 9.99 µM | AID 651640, 2012 | DENV2-infected cells, cytopathic effect rescue; in the data active = CPE inhibition above about 20%, passing the limit was not always enough; tested in BHK-21 cells;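 also: 0% = median of neutral control wells and 100% = median of positive control wells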
# Ecoli rRNA inh = reduced GFP signal of wild-type E. coli, primary screen, bacterial rRNA inhibitor project, GFP/RFP fluorescence, OD600, single point; GFP signal change (wild-type ribosome), % (concentration not given with the values); 1.6% of 350,000 active; AID 720706, 2013; E. coli WT GFP vs humanized-ribosome RFP mutants, 24 h; active compounds read low; DMSO median 0, no signal -100;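 active = significant combined selectivity score with lowered wild-type GFP, culture density cut under 30%, mutant RFP and density less affected; inactive = any of these conditions unmet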
# Cneo AK release = Cryptococcus neoformans cell lysis inducers, primary screen, AK release luminescence, single concentration; lysis activity, % at 15 µM; C. neoformans lysis, adenylate kinase release luminescence, 4 h; normalised: neutral wells 0, clomiphene wells 100; 0.2% of 360,000 active;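 active = mean lysis activity across replicates of at least 80%, whatever share of replicates individually reach that level; inactive = mean lysis activity below 80%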
#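 Signal: Adenylate kinase release luminescence | Assay system: Log-phase Cryptococcus neoformans yeast cells | Input: Cells at 5 × 10^6 per mL | Buffer or medium: Fresh YPD growth medium | Compound: Single dose | Schedule: Static 4 h at 37 °C with compound, 1 h detection | Controls: Clomiphene | Read-out: Luminescence rise reflecting yeast cell lysis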
# Starred values were filed as active, the others as inactive; ? = inconclusive; · = no result shown; [ ] = remark or other dose.
SMILES,miR-122 sensor,E-sel inducer,DENV2 CPE rescue,Ecoli rRNA inh,Cneo AK release
CC(C)c1ccc(/C=N/N2CCN(c3ccccn3)CC2)cc1,0,0,47*,6,-6
CCCn1cc(S(=O)(=O)c2ccc(Cl)cc2)c(=O)c2cc(OC)ccc21,0,·,-1,-28*,0
COc1ccc(/C=C2\SC(N3CCCCC3)=NC2=O)cc1,9,0,0,-4,0
O=C(COCc1ccccc1)N[C@@H]1c2ccccc2CC[C@H]1OCc1ccccc1,·,0,-2,-34,-3
COc1ccc(NC(=O)Nc2ccc3c(c2)CC(=O)N([C@@H](C)CO)C[C@@H](C)[C@@H](CN(C)C(=O)NC2CCCCC2)O3)cc1,8[16.7 µM],0,4,4,-3
C[C@H]1CN([C@@H](C)CO)C(=O)Cc2cc(NC(=O)Cc3cn(C)c4ccccc34)ccc2O[C@H]1CN(C)C(=O)Nc1ccc(C(F)(F)F)cc1,5[16.7 µM],-5,8,3,-1
CNC(=O)C[C@@H]1CC[C@H]2[C@@H](COc3ccc(NC(=O)c4ccccc4Cl)cc3C(=O)N2C)O1,-1[16.7 µM],0,?,-25,1
C[C@H](CO)N1C[C@H](C)[C@@H](CN(C)S(=O)(=O)c2cccs2)Oc2ccc(NC(=O)NC3CCCCC3)cc2CC1=O,-3[16.7 µM],0,17,-7,-2
CO[C@H]1CN(C)C(=O)c2ccc(NS(=O)(=O)c3ccc(C)cc3)cc2OC[C@@H](C)N(C(=O)NC(C)C)C[C@H]1C,0[16.7 µM],0,·,-3,·
CN(C)C(=O)C[C@H]1CC[C@@H]2[C@H](COC[C@@H](O)CN2Cc2ccc(C(F)(F)F)cc2)O1,-1[16.7 µM],0,-3,-2,-2
COc1ccc(N(C(=O)c2ccco2)C(C(=O)NC2CCCC2)c2ccncc2)cc1 (stereo not drawn),-2,0,12,2,-1
Clc1ccc(-c2csc(N/N=C\c3cccnc3)n2)cc1,·,0,3,-21*,·
O=C1/C(=C/c2cccs2)COc2ccccc21,·,·,-6,-41,·
COC(=O)C[C@H]1CC[C@H]2[C@H](COc3ccc(NC(=O)c4cc(C)on4)cc3C(=O)N2C)O1,10[16.7 µM],0,-1,0,-3
Cc1ccc(NC(=O)c2ccc(C)c(S(=O)(=O)N3CCOCC3)c2)nc1,-6,-1,5,16,-5
NNC(=O)Cc1csc(-c2ccccc2)n1,·,·,5,-28*,·
Cc1ccc2oc(C(=O)N(CCO)Cc3ccccc3)c(C)c2c1,12,0,3,-17*,-1
C[C@@H]1CN([C@@H](C)CO)S(=O)(=O)c2ccc(-c3ccccc3)cc2O[C@@H]1CN(C)C(=O)C1CC1,-4[16.7 µM],3,·,-3,·
NC(=O)CC(NC(=O)c1cccc(Br)c1)c1ccc(NC2CCN(Cc3ccccc3)CC2)c([N+](=O)[O-])c1 (stereo not drawn),·,0,70*,-15,0
O=C(c1ccc(F)cc1)N1CCCCN2[C@@H](CO)[C@@H](c3ccc(C#CC4(O)CCCC4)cc3)[C@@H]2C1,-6[16.7 µM],0,36*,1,-3
O=C1N2CCCCC1(c1ccccc1)CCCC2,·,·,40*,·,·
COc1ccc(S(=O)(=O)N(C)C[C@H]2OCCCC[C@@H](C)Oc3ccc(NS(=O)(=O)c4cn(C)cn4)cc3C(=O)N([C@H](C)CO)C[C@@H]2C)cc1,7[16.7 µM],·,-4,-1,3
O=C(C[C@H]1CC[C@H]2[C@@H](COC[C@H](O)CN2C(=O)Nc2ccc(F)cc2)O1)NC1Cc2ccccc2C1,-5[16.7 µM],0,43*,-5,-3
O=C(N[C@H]1CC[C@H](CCNS(=O)(=O)c2cccc(Cl)c2)O[C@@H]1CO)c1ccncc1,-9[16.7 µM],0,5,-2,0
O=C(CSc1nc2ccc(NC(=O)CSc3nnnn3-c3ccccc3)cc2s1)Nc1ccccc1,-4,·,·,·,-2
SMILES,miR-122 sensor,E-sel inducer,DENV2 CPE rescue,Ecoli rRNA inh,Cneo AK release
C[C@@H]1CCCCO[C@@H](CN(C)Cc2ccc(Cl)c(Cl)c2)[C@@H](C)CN([C@H](C)CO)C(=O)c2cc(NS(=O)(=O)c3ccc(Cl)cc3)ccc2O1,-5[16.7 µM],·,79*,2,1
Cc1cc(C)cc(NC(=O)C2CCN(S(C)(=O)=O)CC2)c1,-2,0,12,9,-3
C[C@]12C(=O)N(c3ccccc3)C(=O)N1[C@@H]1c3ccccc3OC[C@@H]1[C@H]2c1ccccc1,0,·,97*,8,-1
Cc1ccc(OCC(=O)Nn2c(C)nc3ccccc3c2=O)c(C(C)C)c1,·,·,·,-22*,-3
COc1ccc(Br)cc1/C=N/NC(=O)C(c1ccncc1)N1CCOCC1 (stereo not drawn),-4,·,98*,8,1
Cc1oc2c(C)c3oc(=O)c(CCC(=O)NCCN4CCOCC4)c(C)c3cc2c1C,-2,·,29*,·,1
C[C@@H]1CN([C@H](C)CO)S(=O)(=O)c2ccc(C#Cc3ccncc3)cc2O[C@H]1CN(C)C(=O)C1CCC1,12[16.7 µM],0,3,-5,-1
CCOC(=O)C1CCN(c2c(C(=O)c3ccccc3)cnc3ccc(Cl)cc23)CC1,7,·,34*,2,0
O=C(NCC[C@@H]1CC[C@H](NS(=O)(=O)c2ccc(F)cc2)[C@H](CO)O1)c1ccccc1F,·,0,2,-3,·
CC(C)c1ccc(C(=O)Nc2nnc(S(=O)(=O)N3CCCCC3)s2)cc1,·,45*,4,0,7
Cc1ccc(NC(=S)NC(=O)c2ccc(F)cc2)cc1S(=O)(=O)Nc1ccccc1Cl,·,·,8,-26*,·
CN(C)CCCNC(=O)C[C@@H]1CC[C@H]2[C@@H](COC[C@@H](O)CN2Cc2ccc(Cl)c(Cl)c2)O1,-4[16.7 µM],0,-1,-8,-6
CC(C)NC(=O)N1Cc2cc(C(=O)NCC(F)(F)F)nc(-c3cccc(-c4cc5ccccc5o4)c3)c2[C@H]1CCO,·,0,-4,6,·
C[C@H](CO)N1C[C@H](C)[C@H](CN(C)C(=O)Nc2ccc(F)cc2)Oc2ncc(C3=CCCCC3)cc2C1=O,-13[16.7 µM],1,33*,-5,8
CC(C)NC(=O)Nc1ccc2c(c1)C(=O)N([C@@H](C)CO)C[C@@H](C)[C@H](CN(C)Cc1ccc(C(=O)O)cc1)OCCCC[C@@H](C)O2,6[16.7 µM],1,22*,1,1
Cc1ccccc1-c1cnc2c(c1)C(=O)N([C@@H](C)CO)C[C@H](C)[C@H](CN(C)Cc1cccnc1)O2,-1[16.7 µM],0,0,-2,-7
O=C(CN1CCN(C(=O)C2CCC2)CC1)Nc1ccc(F)cc1,·,·,32*,6,-1
COc1ccccc1CN1CC(C(=O)N(C)Cc2[nH]c3ccccc3c2C)CCC1=O (stereo not drawn),29,119*,-7,-2,5
C[C@H](CO)N1C[C@H](C)[C@@H](CN(C)S(=O)(=O)c2ccccc2)Oc2ccc(NC(=O)Cc3cn(C)c4ccccc34)cc2C1=O,-10[16.7 µM],·,4,-1,8
